Results reported in ChEMBL document CHEMBL1137637, “Quinuclidine derivatives as potential antiparasitics” (Antimicrob Agents Chemother, 2007).
≈ marks a conversion by molar mass, not a printed value.

Legend:
[1] = biological target: T1, Farnesyltransferase, putative (Leishmania major, UniProt Q4Q5W4); assay: Inhibition of Leishmania major recombinant squalene synthase expressed in Escherichia coli by liquid scintillation counter
T1 sequence (Q4Q5W4 whole entry): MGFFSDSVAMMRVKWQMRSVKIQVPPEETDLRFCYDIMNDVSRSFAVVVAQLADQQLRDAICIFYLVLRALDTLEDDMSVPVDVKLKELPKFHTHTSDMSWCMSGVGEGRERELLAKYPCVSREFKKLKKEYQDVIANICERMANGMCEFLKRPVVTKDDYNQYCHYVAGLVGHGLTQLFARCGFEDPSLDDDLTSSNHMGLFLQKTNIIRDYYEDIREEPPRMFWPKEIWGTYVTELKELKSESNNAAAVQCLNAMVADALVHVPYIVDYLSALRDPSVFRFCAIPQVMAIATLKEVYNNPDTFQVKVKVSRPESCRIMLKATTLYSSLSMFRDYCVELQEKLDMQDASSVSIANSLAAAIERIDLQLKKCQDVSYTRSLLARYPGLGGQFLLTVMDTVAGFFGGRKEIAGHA
Outline: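 Soluble E. coli extract expressing L. major SQS truncated by 16 N-terminal and 40 C-terminal residues. Buffer: 50 mM phosphate pH 7.4, 20 mM MgCl2, 5 mM CHAPS, 1% Tween 80, 10 mM DTT, BSA, 0.25 mM NADPH, and a glucose-6-phosphate/G6PDH regenerating system. Substrate 0.5 μM radiolabelled farnesyl pyrophosphate. Squalene band counted by scintillation. IC50 from hyperbolic plot of five concentrations in duplicate, usually run twice.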

Leishmania amazonensis [2] = assay: Antileishmanial activity against Leishmania mexicana amazonensis promastigotes by trypan blue exclusion method; type: functional, organism-based
Outline: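 L. mexicana amazonensis promastigotes cultured in liver infusion-tryptose medium with lactalbumin and 10% FCS at 26°C, unagitated. Cultures started at 2 × 10⁶ cells/ml and drug added at 0.5–1 × 10⁷ cells/ml. Density counted by electronic particle counter and hemocytometer. Viability by trypan blue exclusion. Triplicate growth experiments.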

Leishmania amazonensis [3] = assay: Inhibition of sterol biosynthesis in Leishmania mexicana amazonensis promastigotes assessed as reduction in exogenous cholesterol level at 1 uM after 96 hrs by gas-liquid chromatography; type: functional; parameters: scale not given: the % may be the effect or the level left
Outline: (§1)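 L. mexicana promastigotes exposed to compound for 96 h. Total lipids extracted and neutral sterols separated from polar lipids by silicic acid column chromatography. Sterols analysed by TLC and by quantitative capillary gas-liquid chromatography with mass spectrometry. Composition expressed as mass % of free sterols, compared with untreated control.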

Leishmania amazonensis [4] = assay: Inhibition of sterol biosynthesis in Leishmania mexicana amazonensis promastigotes assessed as reduction in endogenous 5-dehydro episterol level at 1 uM after 96 hrs by gas-liquid chromatography; type: functional; parameters: scale not given: the % may be the effect or the level left; outline: as §1
Leishmania amazonensis [5] = assay: Inhibition of sterol biosynthesis in Leishmania mexicana amazonensis promastigotes assessed as reduction in endogenous episterol level at 1 uM after 96 hrs by gas-liquid chromatography; type: functional; parameters: scale not given: the % may be the effect or the level left; outline: as §1
Leishmania amazonensis [6] = assay: Inhibition of sterol biosynthesis in Leishmania mexicana amazonensis promastigotes assessed as reduction in exogenous cholesterol level at 3 uM after 96 hrs by gas-liquid chromatography; type: functional; parameters: scale not given: the % may be the effect or the level left; outline: as §1
Leishmania amazonensis [7] = assay: Inhibition of sterol biosynthesis in Leishmania mexicana amazonensis promastigotes assessed as reduction in endogenous 5-dehydro episterol level at 3 uM after 96 hrs by gas-liquid chromatography; type: functional; parameters: scale not given: the % may be the effect or the level left; outline: as §1
Leishmania amazonensis [8] = assay: Inhibition of sterol biosynthesis in Leishmania mexicana amazonensis promastigotes assessed as reduction in endogenous episterol level at 3 uM after 96 hrs by gas-liquid chromatography; type: functional; parameters: scale not given: the % may be the effect or the level left; outline: as §1
Leishmania donovani = assay: Antileishmanial activity against Leishmania donovani MHOM/ET/67/L82 axenic amastigotes after 72 hrs by resazurin assay; type: functional, organism-based; details: MHOM/ET/67/L82, 72 h
Outline: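 L. donovani MHOM/ET/67/L82 amastigotes grown axenically at 37°C in synthetic minimal medium at pH 5.4 with 10% heat-inactivated FBS under 5% CO2. 1 × 10⁵ amastigotes per well with seven threefold dilutions, 30 to 0.041 μg/ml. After 72 h, resazurin added for 2–4 h more. Fluorescence read at ex 536/em 588 nm. IC50 taken from sigmoidal curve. Run in duplicate, with an independent repeat for actives.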

L6 = assay: Cytotoxicity against rat L6 cells after 72 hrs by resazurin assay; type: cell-based; details: L6, 72 h
Outline: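 L-6 cells seeded at 4 × 10⁴ cells/ml in RPMI 1640 with 10% FBS and 2 mM L-glutamine. After 24 h, medium replaced with serial drug dilution and incubated for 72 h at 37°C in 5% CO2. Resazurin added for 2–4 h, fluorescence read at ex 536/em 588 nm. IC50 from sigmoidal curve. Duplicate, with an independent repeat for actives.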

Trypanosoma cruzi = assay: Antitrypanosomal activity against trypomastigotes of Trypanosoma cruzi Tulahuen C2C4 containing lacZ gene in rat L6 cells after 4 days by chlorophenol red-beta-D-galactopyranoside/Nonidet assay; type: functional, organism-based; details: Tulahuen C2C4, L6, 96 h
Outline: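 L-6 rat myoblasts seeded at 2,000 cells/well in RPMI 1640 with 10% FBS and 2 mM L-glutamine. After 24 h, 5,000 T. cruzi Tulahuen C2C4 lacZ trypomastigotes added with serial drug dilution. Incubated at 37°C in 5% CO2 for 4 days. CPRG/Nonidet substrate added and colour read at 540 nm after 2–4 h. IC50 from sigmoidal curve. Duplicate determinations.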

[9] = test system: Trypanosoma brucei rhodesiense; assay: Trypanocidal activity against Trypanosoma brucei rhodesiense STIB 900 bloodstream form after 72 hrs by resazurin assay; type: functional, organism-based; details: STIB 900, 72 h
Outline: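 T. b. rhodesiense STIB 900 bloodstream forms in MEM with 2-mercaptoethanol and 15% heat-inactivated horse serum, with serial drug dilutions. Incubated 72 h at 37°C in 5% CO2. Resazurin added for 2–4 h more, fluorescence read at ex 536/em 588 nm. IC50 from sigmoidal curve. Duplicate, with an independent repeat for actives.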

Plasmodium falciparum = assay: Antiplasmodial activity after 48 hrs against chloroquine and pyrimethamine-resistant Plasmodium falciparum K1 in human erythrocytes by [3H]hypoxanthine uptake; type: functional, organism-based
Outline: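 P. falciparum K1 in human red cells in RPMI 1640 with 5% Albumax, exposed to serial drug dilutions. Incubated 48 h at 37°C under reduced oxygen, then 0.5 μCi [³H]hypoxanthine per well for 24 h more. Cells harvested onto glass-fibre filters and counted by scintillation. Result expressed as % of untreated control, with IC50 from sigmoidal curve. Duplicate, plus an independent repeat for actives.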

Leishmania amazonensis [10] = assay: Inhibition of sterol biosynthesis in Leishmania mexicana amazonensis promastigotes assessed as reduction in endogenous cholesta-5,7,24-trien-3beta-ol level at 10 uM after 96 hrs by gas-liquid chromatography; type: functional; parameters: scale not given: the % may be the effect or the level left; outline: as §1
Leishmania amazonensis [11] = assay: Inhibition of sterol biosynthesis in Leishmania mexicana amazonensis promastigotes assessed as reduction in endogenous cholesta-7,24-dien-3beta-ol level at 10 uM after 96 hrs by gas-liquid chromatography; type: functional; parameters: scale not given: the % may be the effect or the level left; outline: as §1
Leishmania amazonensis [12] = assay: Inhibition of sterol biosynthesis in Leishmania mexicana amazonensis promastigotes assessed as reduction in exogenous cholesterol level at 10 uM after 96 hrs by gas-liquid chromatography; type: functional; parameters: scale not given: the % may be the effect or the level left; outline: as §1
Leishmania amazonensis [13] = assay: Inhibition of sterol biosynthesis in Leishmania mexicana amazonensis promastigotes assessed as reduction in endogenous 5-dehydro episterol level at 10 uM after 96 hrs by gas-liquid chromatography; type: functional; parameters: scale not given: the % may be the effect or the level left; outline: as §1
Leishmania amazonensis [14] = assay: Inhibition of sterol biosynthesis in Leishmania mexicana amazonensis promastigotes assessed as reduction in endogenous episterol level at 10 uM after 96 hrs by gas-liquid chromatography; type: functional; parameters: scale not given: the % may be the effect or the level left; outline: as §1
Squalene synthase = biological target: T2, Squalene synthase (Homo sapiens, UniProt P37268); assay: Inhibition of human recombinant squalene synthase expressed in Escherichia coli BL21(DE3 pLysS) up to 1 uM by liquid scintillation counter
T2 sequence (P37268 whole entry): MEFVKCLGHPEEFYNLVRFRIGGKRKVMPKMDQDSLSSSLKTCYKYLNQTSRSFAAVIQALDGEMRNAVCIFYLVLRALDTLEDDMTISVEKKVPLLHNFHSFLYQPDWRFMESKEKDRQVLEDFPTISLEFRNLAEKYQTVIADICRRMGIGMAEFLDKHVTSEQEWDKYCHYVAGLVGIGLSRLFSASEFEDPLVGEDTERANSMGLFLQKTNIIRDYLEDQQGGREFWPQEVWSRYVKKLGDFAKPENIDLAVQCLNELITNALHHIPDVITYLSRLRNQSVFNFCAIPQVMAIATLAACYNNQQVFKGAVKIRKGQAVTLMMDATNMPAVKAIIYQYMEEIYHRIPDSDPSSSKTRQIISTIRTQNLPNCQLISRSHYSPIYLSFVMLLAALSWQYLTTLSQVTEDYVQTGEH
Outline: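 Human SQS in extracts of E. coli BL21(DE3 pLysS) carrying pHSS16, assayed under the same conditions as the L. major enzyme. Buffer: phosphate pH 7.4, MgCl2, CHAPS, Tween 80, DTT, BSA, and NADPH with a regenerating system. Substrate 0.5 μM radiolabelled farnesyl pyrophosphate. Squalene band radioactivity counted by scintillation.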

Row | Structure (SMILES) | IC50 [1] [µM] | MIC (Leishmania amazonensis [2]) [µM] | Activity (Leishmania amazonensis [3]) [%] | Activity (Leishmania amazonensis [4]) [%] | Activity (Leishmania amazonensis [5]) [%] | Activity (Leishmania amazonensis [6]) [%] | Activity (Leishmania amazonensis [7]) [%] | Activity (Leishmania amazonensis [8]) [%] | IC50 (Leishmania donovani) [µM] | IC50 (L6) [µM] | IC50 (Trypanosoma cruzi) [µM] | IC50 [9] [µM] | IC50 (Plasmodium falciparum) [µM] | IC50 (Leishmania amazonensis [2]) [µM] | Activity (Leishmania amazonensis [10]) [%] | Activity (Leishmania amazonensis [11]) [%] | Activity (Leishmania amazonensis [12]) [%] | Activity (Leishmania amazonensis [13]) [%] | Activity (Leishmania amazonensis [14]) [%] | IC50 (Squalene synthase)
1 | C1=C(c2cc3ccccc3s2)C2CCN1CC2 | > 1 | 10 (≈ 2.41 µg/mL) | 47.9 | 28.6 | 24.5 | 62.3 | 15.5 | 22.2 | 1.2 | 146 | 64.2 | 5.6 | 12 | – | – | – | – | – | – | –
2 | CCOC(=O)Cc1ccc(C#C[C@H]2CN3CCC2C[C@H]3CO)cc1 (stereo partly drawn) | > 1 | – | – | – | – | – | – | – | > 92 | 155 | 50 | 64.7 | 5 | > 10 | 10.7 | 11.8 | 25.2 | 41.5 | 10.8 | –
3 | C(=C1\CN2CCC1CC2)/c1ccc(C2OCCO2)cc1 | > 1 | 10 (≈ 2.71 µg/mL) | – | – | – | – | – | – | 77.7 | 239 | 30.2 | 10.3 | 10 | – | – | – | 42.1 | 57.9 | – | Not Active
4 | CCOC(=O)Cc1ccc(C#C[C@H]2CN3CCC2C[C@@H]3CO)cc1 (stereo partly drawn) | > 1 | > 10 | – | – | – | – | – | – | 14.6 | 156 | 22.9 | 32.3 | 5.2 | – | 3.6 | 3.3 | 14.6 | 73.4 | 8.4 | –
5 | CCOC(=O)c1ccc(C#C[C@H]2CN3CCC2C[C@H]3CO)cc1 (stereo partly drawn) | > 1 | > 10 | – | – | – | – | – | – | 10.2 | 37.6 | 19.4 | 1.7 | 0.6 | – | 23.6 | 3.3 | 18.7 | 50.3 | 4.1 | –
6 | CCOC(=O)c1ccc(C2=CN3CCC2CC3)cc1 | 0.18 | 1 (≈ 0.257 µg/mL) | 52.2 | 36.3 | 11.5 | 73.4 | 13.4 | 13.2 | 1 | 265 | 16 | 35.1 | 11.6 | – | – | – | – | – | – | –
7 | OC[C@@H]1CC2CCN1C[C@@H]2C#Cc1ccccc1 (stereo partly drawn) | > 1 | > 10 | – | – | – | – | – | – | > 124 | 74.5 | 8.2 | 12.8 | 3.3 | – | 2 | 3.9 | 17.9 | 63 | 13.2 | –
8 | OC[C@@H]1CC2CCN1C[C@@H]2C#Cc1cnc2ccccc2c1 (stereo partly drawn) | > 1 | > 10 | – | – | – | – | – | – | 80 | 169 | 19.1 | 7.1 | 1.7 | – | 5.9 | 12.3 | 27.5 | 40.6 | 13.7 | –
9 | OC[C@H]1CC2CCN1C[C@@H]2C#Cc1ccccc1 (stereo partly drawn) | > 1 | 10 (≈ 2.41 µg/mL) | – | – | – | – | – | – | > 124 | 166 | 25.6 | 14.5 | 6.5 | – | 2.8 | 2.7 | 13.1 | 69.6 | 11.8 | –
